Measurements: ChEMBL document CHEMBL1155331, “Synthesis and SAR of a novel positive allosteric modulator (PAM) of the metabotropic glutamate receptor 4 (mGluR4)” (Bioorg Med Chem Lett, 2009)

What was measured:
[1] = biological target: T1, Metabotropic glutamate receptor 4 (Homo sapiens, UniProt Q14833); experiment: Allosteric modulator activity at human mGlu4 receptor expressed in CHO cells coexpressing Gqi5 assessed as effect on calcium flux in relative to glutamate; type: functional, cell-based
Summary of the method: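 hmGluR4/Gqi5 stably transfected CHO cells, 30,000/well, grown overnight at 37 °C, 5% CO2; loaded with 1 μM Fluo-4 AM for 45 min at 37 °C in HBSS/20 mM HEPES/2.5 mM probenecid. Baseline fluorescence read (ex 470, em 540 nm); compound preincubated ~2.5 min, then glutamate EC20, then EC80 2 min later. Ca2+ flux read; 10-point 1:3 concentration-response curves.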

[2] = biological target: T1, Metabotropic glutamate receptor 4; experiment: Allosteric modulator activity at human mGlu4 receptor expressed in CHO cells coexpressing Gqi5 assessed as effect on calcium flux; type: functional, cell-based

T1 sequence (Q14833 whole entry): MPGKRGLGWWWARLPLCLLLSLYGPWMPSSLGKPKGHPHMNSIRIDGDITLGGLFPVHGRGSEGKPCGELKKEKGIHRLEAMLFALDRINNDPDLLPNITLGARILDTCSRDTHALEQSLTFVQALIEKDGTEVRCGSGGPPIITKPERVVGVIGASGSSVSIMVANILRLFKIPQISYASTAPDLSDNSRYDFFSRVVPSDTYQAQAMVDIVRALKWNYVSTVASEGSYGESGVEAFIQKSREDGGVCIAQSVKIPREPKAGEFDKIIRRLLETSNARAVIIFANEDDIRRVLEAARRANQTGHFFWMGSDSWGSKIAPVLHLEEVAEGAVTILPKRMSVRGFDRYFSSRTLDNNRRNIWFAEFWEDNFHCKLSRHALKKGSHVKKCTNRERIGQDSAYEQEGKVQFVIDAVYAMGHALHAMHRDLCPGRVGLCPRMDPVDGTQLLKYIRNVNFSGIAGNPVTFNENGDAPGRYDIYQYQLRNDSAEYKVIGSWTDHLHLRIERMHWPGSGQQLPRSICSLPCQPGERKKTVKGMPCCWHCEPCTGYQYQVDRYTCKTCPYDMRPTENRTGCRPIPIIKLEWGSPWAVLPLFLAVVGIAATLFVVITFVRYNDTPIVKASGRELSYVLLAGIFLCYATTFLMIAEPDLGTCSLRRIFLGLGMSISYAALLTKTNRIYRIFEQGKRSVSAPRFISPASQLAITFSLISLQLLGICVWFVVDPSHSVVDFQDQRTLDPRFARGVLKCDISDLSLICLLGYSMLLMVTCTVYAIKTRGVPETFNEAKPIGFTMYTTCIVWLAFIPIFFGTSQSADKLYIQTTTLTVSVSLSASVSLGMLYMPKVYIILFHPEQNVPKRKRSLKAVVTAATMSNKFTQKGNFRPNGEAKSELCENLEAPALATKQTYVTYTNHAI

| Structure (SMILES) | Emax [1] [%] | EC50 ([2]; read-out: EC50) [µM] | EC50 ([2]; cho) |
| --- | --- | --- | --- |
| CNC(=O)[C@@H]1CCCC[C@@H]1C(=O)Nc1cc(Cl)cc(Cl)c1 | 106 | 10 | – |
| Cc1nc(NC(=O)[C@H]2CCCC[C@H]2C(=O)O)nn1C | – | – | Not Active |
| O=C(O)[C@@H]1CCC[C@H](C(=O)Nc2cc(Cl)cc(Cl)c2)C1 | – | – | Not Active |
| O=C(Nc1cc(Cl)cc(Cl)c1)[C@H]1CCCC[C@H]1C(=O)NC1CC1 | – | – | Not Active |
| NC(=O)[C@@H]1CC=CC[C@@H]1C(=O)Nc1cc(Cl)cc(Cl)c1 | 94 | 3.1 | – |
| O=C(Nc1cc(F)cc(Cl)c1)[C@H]1CCCC[C@H]1C(=O)O | 138 | 2 | – |
| N#C[C@@H]1CCCC[C@@H]1C(=O)Nc1cc(Cl)cc(Cl)c1 | 55 | 2 | – |
| O=C(Nc1cc(Cl)cc(Cl)c1)[C@H]1CC[C@H]1C(=O)O (single isomer, unassigned) | – | – | Not Active |
| O=C(Nc1cc(Cl)cc(Cl)c1)[C@H]1CCCC[C@H]1c1nsc(=O)[nH]1 | – | – | Not Active |
| O=C(Nc1cc(F)cc(F)c1)[C@H]1CCCC[C@H]1C(=O)O | – | – | Not Active |
| O=C(Nc1ccccn1)[C@H]1CCCC[C@H]1C(=O)O | – | – | Not Active |
| O=C(Nc1ccccc1)[C@H]1CCCC[C@H]1C(=O)O | 39 | > 10 | – |
| O=C(Nc1cccc(Br)c1)[C@H]1CCCC[C@H]1C(=O)O | – | – | Not Active |
| O=C(Nc1cc(Cl)cc(Cl)c1)[C@@H]1[C@H](C(=O)O)[C@H]2C=C[C@@H]1C2 | – | – | Not Active |
| O=C(Nc1cc(Cl)cc(Cl)c1)[C@H]1CCCC[C@H]1C(=O)N1CCOCC1 | – | – | Not Active |
| O=C(NCc1ccccc1)[C@H]1CCCC[C@H]1C(=O)O | – | – | Not Active |
| CN(C)C(=O)[C@@H]1CCCC[C@@H]1C(=O)Nc1cc(Cl)cc(Cl)c1 | – | – | Not Active |
| O=C1[C@H]2CCCC[C@H]2C(=O)N1c1cc(Cl)cc(Cl)c1 | 152 | 3.3 | – |
| O=C(Nc1cc(Cl)cc(Cl)c1)[C@@H]1[C@H](C(=O)O)[C@@H]2C=C[C@H]1C2 | – | – | Not Active |

| Structure (SMILES) | Emax [1] [%] | EC50 ([2]; read-out: EC50) [µM] | EC50 ([2]; cho) |
| --- | --- | --- | --- |
| CCCNC(=O)[C@@H]1CCCC[C@@H]1C(=O)Nc1cc(Cl)cc(Cl)c1 | 57 | 9.6 | – |
| O=C(NN1CCOCC1)[C@H]1CCCC[C@H]1C(=O)O | – | – | Not Active |
| O=C(Nc1cc(Cl)cc(Cl)c1)[C@H]1CCCC[C@H]1C(=O)O (relative stereo) | 127 | 0.74 | – |
| O=C(Nc1cc(Cl)cc(Cl)c1)[C@H]1CCCC[C@H]1C(=O)NCC1CC1 | 80 | 10 | – |
| CC1=CC[C@H](C(=O)Nc2cc(Cl)cc(Cl)c2)[C@H](C(=O)O)C1 | – | – | Not Active |
| O=C(Nc1cc(Cl)cc(Cl)c1)[C@H]1CCC[C@H]1C(=O)O | – | – | Not Active |
| O=C(O)CCC(=O)Nc1cc(Cl)cc(Cl)c1 | – | – | Not Active |
| O=C(Nc1cc(Cl)cc(Cl)c1)[C@H]1CCCC[C@H]1C(=O)NC1CCCC1 | – | – | Not Active |
| O=C(O)C1CCCN(C(=O)Nc2cc(Cl)cc(Cl)c2)C1 (stereo not given) | – | – | Not Active |
| O=C(NC1CCC1)[C@H]1CCCC[C@H]1C(=O)O | – | – | Not Active |
| O=C(Nc1cc(Cl)cc(Cl)c1)[C@H]1CCCC[C@H]1c1nnn[nH]1 | 152 | > 10 | – |
| O=C(Nc1cc(C(F)(F)F)cc(C(F)(F)F)c1)[C@H]1CCCC[C@H]1C(=O)O | – | – | Not Active |
| Cc1ccc(NC(=O)[C@H]2CCCC[C@H]2C(=O)O)cc1C | – | – | Not Active |
| NC(=O)[C@@H]1CCCC[C@@H]1C(=O)Nc1cc(Cl)cc(Cl)c1 | 104 | 0.95 | – |
| O=C(NC1CCCCC1)[C@H]1CCCC[C@H]1C(=O)O | – | – | Not Active |
| Cc1cc(C)cc(NC(=O)[C@H]2CCCC[C@H]2C(=O)O)c1 | – | – | Not Active |
| O=C(Nc1ccc(F)c(F)c1)[C@H]1CCCC[C@H]1C(=O)O | – | – | Not Active |
| CC1(C)[C@H](C(=O)Nc2cc(Cl)cc(Cl)c2)[C@@H]1C(=O)O | – | – | Not Active |
| O=C(Nc1cc(Cl)cc(Cl)c1)[C@H]1CC=CC[C@H]1C(=O)O | 150 | 2.7 | – |
